# Bioassay records: PubChem, Broad Institute
# ERAP1 inh – blocks human ERAP1 aminopeptidase activity; recombinant ERAP1, Leu-AMC fluorescence, 60 min; Q9NZ08; inhibition, % at 10.7 µM; 340,000 tested, 0.15% active;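 active means mean replicate inhibition of at least 30%, or all replicates individually reaching that 30% level; inactive means mean below 30% and not every replicate reaching it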
# SIRT5 inh – sirtuin-5 (human) deacylase inhibition. inhibition, % at 15 µM. Q9NXA8. 330,000 tested, 1.1% active. AID 652115. Purified SirT5, succinyl-peptide AMC, trypsin-coupled fluorescence; in the data active means inhibition above about 15%
# Target sequence (Q9NXA8 whole entry, looked up): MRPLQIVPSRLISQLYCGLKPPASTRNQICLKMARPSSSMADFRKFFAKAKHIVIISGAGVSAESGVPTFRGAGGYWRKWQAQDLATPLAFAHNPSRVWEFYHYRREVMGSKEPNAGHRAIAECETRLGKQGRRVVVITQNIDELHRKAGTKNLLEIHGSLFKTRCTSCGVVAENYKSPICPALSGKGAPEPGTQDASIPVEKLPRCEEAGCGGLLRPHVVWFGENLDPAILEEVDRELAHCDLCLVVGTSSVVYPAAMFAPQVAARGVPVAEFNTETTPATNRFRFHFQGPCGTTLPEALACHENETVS
# S100A4 inh HTS – blocks human S100A4 binding to myosin IIA peptide; S100A4/TAMRA-MyoIIA peptide fluorescence polarization; inhibition, % at 10.7 µM; 360,000 tested, 0.14% active; AID 652163;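 active means mean inhibition of at least 70% across replicates, with every replicate also reaching that level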
# Target sequence (P26447 whole entry, looked up): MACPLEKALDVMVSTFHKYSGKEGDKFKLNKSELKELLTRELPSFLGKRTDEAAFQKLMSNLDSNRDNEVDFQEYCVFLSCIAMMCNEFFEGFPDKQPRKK
#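 Material: human S100A4 monomer with TAMRA-labelled myosin IIA peptide; buffer or medium: HEPES pH 7.2 with CaCl2, KCl, NaCl, DTT, Triton; compound dosing: one concentration per compound; schedule: 5 min incubation before reading; benchmarks: neutral control DMSO, positive control TFP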
# rRNA inh HTS – inhibitors of bacterial rRNA selective over humanized ribosomes | AID 720706 | GFP signal change (wild-type ribosome), % (concentration not given with the values) | E. coli WT GFP vs humanized-ribosome RFP mutants, fluorescence, 24 h; stronger effect = lower value; DMSO median 0, no signal -100 | 350,000 tested, 1.6% active;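 active means significant combined selectivity score with lowered wild-type GFP, culture density cut under 30%, mutant RFP and density less affected; inactive means any of these conditions unmet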
# CFTR F508del cor – correctors of CFTR F508del function in bronchial epithelial cells; 350,000 tested, 0.36% active; AID 720511; CFBE cells, YFP halide quenching; stimulated with forskolin plus potentiator P3; % fluorescence drop versus neutral controls; activity (quench increase), % at 7.58 µM;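 active means mean added fluorescence quench of at least 8% versus neutral control, with both replicates also reaching 8%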;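 further: cells transiently co-express mutant CFTR-F508del with the halide-sensitive YFP; corrector assay measuring rescue of mutant channel to the surface after 24 h compound exposure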
# A number is an active result; i = inactive; nt = no result shown; + = active, no number. Rows were chosen to be rich in hits. Some 3.1% of all compounds tested hit in one or more screens of this group.
SMILES,ERAP1 inh,SIRT5 inh,S100A4 inh HTS,rRNA inh HTS,CFTR F508del cor
CC(C)NC(=O)N(C)C[C@H]1Oc2ccc(NC(=O)c3ccncc3)cc2CC(=O)N([C@@H](C)CO)C[C@@H]1C,i,i,i,i,i
CC(C)(C)C(=O)Nc1sc2c(c1C(=O)Nc1ccccn1)CCCC2,i,17.9,i,i,i
Cc1ccc(C(=O)NC(C#N)=C(Cl)Cl)cc1,i,i,i,-27.1,i
O=C(NCC[C@H]1CC[C@@H](NC(=O)C2CCC2)[C@@H](CO)O1)c1cnccn1,i,i,i,i,i
CCn1c(C)c(C)c2cc(C(=O)NCCN3CCOCC3)ccc21,i,i,i,i,i
Cc1ccccc1OCC(O)Cn1c(NCc2ccco2)nc2c1c(=O)n(C)c(=O)n2C (stereo not given),i,i,i,-26,i
CCN1CCN(C(=O)CN(CC)S(=O)(=O)c2ccc(F)cc2)CC1,i,i,i,i,i
CCc1cccc(NS(=O)(=O)c2ccc3c(c2)NC(=O)C(C)S3)c1 (stereo not given),i,i,i,i,i
Cc1ccccc1-c1cnc2c(c1)C(=O)N([C@H](C)CO)C[C@@H](C)[C@@H](CN(C)CC1CCOCC1)O2,i,i,i,i,i
CNC(=S)N(CCc1c(C)[nH]c2ccccc12)Cc1ccco1,nt,i,i,-20,i
CCOC(=O)c1cnc(COc2ccc(OC)cc2)[nH]c1=O,nt,i,i,nt,52.6
COc1ccc(-c2cccc([C@H]3[C@@H]4C=CC[C@@H](C)[C@@H]4C(=O)N3Cc3ccccc3)c2)cc1,nt,i,i,i,i
Cc1noc(C)c1S(=O)(=O)Nc1ccc2c(c1)C(=O)N([C@H](C)CO)C[C@H](C)[C@@H](CN(C)Cc1ccc(Cl)c(Cl)c1)OCCCC[C@H](C)O2,i,15.5,i,i,i
O=C1C=CN(C2OC(CO)C(O)C2O)C(=O)C1 (stereo not given),i,nt,i,i,9.7
O=C(C[C@@H]1C=C[C@H](NC(=O)Nc2cc(F)ccc2F)[C@H](CO)O1)NCc1ccccn1,i,i,i,i,i
COc1cccc(/C=N/NC(=O)CNC(=O)C2COc3ccccc3O2)c1O (stereo not given),i,i,i,-20,nt
Cc1noc(C)c1NC(=O)N[C@@H]1CC[C@H](CC(=O)NCCCN(C)C)O[C@@H]1CO,i,i,i,i,i
O=C(O)c1ccc(N/N=C/c2cn(Cc3ccccc3F)c3ccccc23)cc1,i,i,i,-35,i
COCC(=O)N(C)C[C@H]1Oc2cc(-c3ccc(OC)cc3)ccc2S(=O)(=O)N([C@@H](C)CO)C[C@H]1C,i,i,i,i,i
CCOC(=O)c1sc(-c2ccc(Br)cc2)cc1N,i,i,i,-34,i
O=C(NCC(c1ccco1)N1CCc2ccccc21)c1ccccc1F (stereo not given),i,i,i,i,i
CC(=O)N1CC2(C1)[C@H](c1ccc(-c3cccc(F)c3)cc1)[C@H](CO)N2CC1CC1,i,nt,i,i,i
O=C(C[C@@H]1C[C@@H]2c3cc(NC(=O)NC4CCCC4)ccc3O[C@@H]2[C@H](CO)O1)NCc1ccccc1,nt,nt,nt,i,nt
Cc1ccc(C(=O)N/C(=C\c2cccs2)C(=O)NC2CCCCC2)cc1,i,i,i,-25.4,i
COc1ccc2c3c([nH]c2c1)[C@H](CO)N(Cc1ccccc1)CC31CCN(C(=O)Nc2cccc(F)c2)CC1,i,i,i,i,i
SMILES,ERAP1 inh,SIRT5 inh,S100A4 inh HTS,rRNA inh HTS,CFTR F508del cor
COc1ccc(C(=O)NCC2CCN(C(=O)C(=O)c3cc4ccccc4o3)CC2)c(OC)c1,i,nt,i,-13,i
O=C(C1CCCCC1)N1C[C@H]2[C@@H](c3ccccc31)[C@H](CO)N2C(=O)Cc1ccccn1,i,16,i,i,i
CCOc1cc(C(=O)OC(C)C(=O)Nc2ccc(NC(C)=O)cc2)ccc1OCC(=O)N1CCCCC1 (stereo not given),i,i,i,i,i
Cc1noc(C)c1S(=O)(=O)Nc1ccc2c(c1)CC(=O)N([C@H](C)CO)C[C@H](C)[C@H](CN(C)Cc1ccncc1)O2,i,20,i,i,i
COc1ccc(S(=O)(=O)Nc2ccc3c(c2)CC(=O)N([C@@H](C)CO)C[C@H](C)[C@H](CN(C)S(=O)(=O)c2cccs2)O3)cc1,i,i,i,i,i
FC(F)(F)c1ccc(NC(=S)NC2CCCCC2)cc1,i,i,i,-53.5,i
CS(=O)(=O)N1CC(=O)N2[C@H](C1)[C@H](c1ccc(C#Cc3ccccc3)cc1)[C@@H]2CO,i,i,i,i,i
CCOC(=O)/C=C/c1c(OC)cccc1OC,i,i,i,nt,i
O=C(OCc1c(-c2ccccc2)ncc2ccccc12)c1cccs1,i,i,i,-21,i
CSc1cccc(NC(=S)NC(=O)CCc2ccccc2)c1,i,i,i,i,i
O=C(c1ccc(F)cc1)N1CCN(Cc2ccccc2)CC1,i,i,i,i,i
O=C(C[C@@H]1C=C[C@H](NC(=O)CCN2CCCCC2)[C@@H](CO)O1)Nc1nccs1,i,i,i,i,i
Cc1ccc(SC(C)C(=O)NCc2ccncc2)cc1 (stereo not given),81.6,i,i,i,i
c1ccc2c(NCCCN3CCOCC3)c3ccccc3nc2c1,i,i,i,i,11
C[C@@H]1CN([C@@H](C)CO)C(=O)Cc2cc(NC(=O)CCC(F)(F)F)ccc2O[C@H]1CN(C)CC1CCCCC1,i,i,i,i,i
COc1ccccc1OCCNC(=O)C1CCCCC1,32,i,i,i,i
C[C@H](CO)N1C[C@H](C)[C@H](CN(C)C(=O)Nc2ccc(F)cc2)Oc2ncc(C#Cc3ccc(C(F)(F)F)cc3)cc2C1=O,i,16,i,i,i
O=C(O)COc1ccccc1-c1ccccc1,i,i,i,i,i
C[C@@H]1CN([C@@H](C)CO)S(=O)(=O)c2ccc(C#CC3CC3)cc2O[C@@H]1CN(C)C(=O)c1cccc(F)c1,i,23,i,i,i
CC(C)CC#Cc1ccc2c(c1)O[C@H](CN(C)C(=O)c1ccccc1)[C@@H](C)CN([C@@H](C)CO)S2(=O)=O,i,i,i,i,i
Cc1noc(C)c1S(=O)(=O)Nc1ccc2c(c1)C(=O)N([C@@H](C)CO)C[C@H](C)[C@@H](CN(C)Cc1ccc(Cl)c(Cl)c1)OCCCC[C@H](C)O2,i,i,i,i,i
O=S(=O)(c1ccc(F)cc1)N1CCCCN2[C@@H](CO)[C@@H](c3ccc(C#CC4CCCC4)cc3)[C@@H]2C1,i,22.8,i,nt,i
